# Results taken from PubChem BioAssay.
# Activity calls are given as the source filed them.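 The calls were made as follows, unless noted: active = Her2 level under about 52% in both replicate screens, with viability over 70% of control (limit read from the data); inconclusive = Her2 under the limit in one screen only, or viability under 70%; inactive = Her2 level above the set limit.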
# How the values were obtained:
# [1] = reducers of endogenous Her2 protein level, primary screen, SKBR3 breast tumor cells, AlphaScreen, ATP viability (AID 461); settings: 18-24 h, measured here: SKBR3 viability, ATP luminescence, at 10 µM;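 as to Her2 level: lower value means less Her2 protein in the cells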;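 as to viability: percent of carrier control wells set as 100% viability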
# [2] = target: Receptor tyrosine-protein kinase erbB-2 (Homo sapiens) (UniProt P04626); experiment: as above; settings: 18-24 h, at 10 µM, stronger effect = lower value
# Chain of Receptor tyrosine-protein kinase erbB-2 (Homo sapiens) (P04626 whole entry, looked up): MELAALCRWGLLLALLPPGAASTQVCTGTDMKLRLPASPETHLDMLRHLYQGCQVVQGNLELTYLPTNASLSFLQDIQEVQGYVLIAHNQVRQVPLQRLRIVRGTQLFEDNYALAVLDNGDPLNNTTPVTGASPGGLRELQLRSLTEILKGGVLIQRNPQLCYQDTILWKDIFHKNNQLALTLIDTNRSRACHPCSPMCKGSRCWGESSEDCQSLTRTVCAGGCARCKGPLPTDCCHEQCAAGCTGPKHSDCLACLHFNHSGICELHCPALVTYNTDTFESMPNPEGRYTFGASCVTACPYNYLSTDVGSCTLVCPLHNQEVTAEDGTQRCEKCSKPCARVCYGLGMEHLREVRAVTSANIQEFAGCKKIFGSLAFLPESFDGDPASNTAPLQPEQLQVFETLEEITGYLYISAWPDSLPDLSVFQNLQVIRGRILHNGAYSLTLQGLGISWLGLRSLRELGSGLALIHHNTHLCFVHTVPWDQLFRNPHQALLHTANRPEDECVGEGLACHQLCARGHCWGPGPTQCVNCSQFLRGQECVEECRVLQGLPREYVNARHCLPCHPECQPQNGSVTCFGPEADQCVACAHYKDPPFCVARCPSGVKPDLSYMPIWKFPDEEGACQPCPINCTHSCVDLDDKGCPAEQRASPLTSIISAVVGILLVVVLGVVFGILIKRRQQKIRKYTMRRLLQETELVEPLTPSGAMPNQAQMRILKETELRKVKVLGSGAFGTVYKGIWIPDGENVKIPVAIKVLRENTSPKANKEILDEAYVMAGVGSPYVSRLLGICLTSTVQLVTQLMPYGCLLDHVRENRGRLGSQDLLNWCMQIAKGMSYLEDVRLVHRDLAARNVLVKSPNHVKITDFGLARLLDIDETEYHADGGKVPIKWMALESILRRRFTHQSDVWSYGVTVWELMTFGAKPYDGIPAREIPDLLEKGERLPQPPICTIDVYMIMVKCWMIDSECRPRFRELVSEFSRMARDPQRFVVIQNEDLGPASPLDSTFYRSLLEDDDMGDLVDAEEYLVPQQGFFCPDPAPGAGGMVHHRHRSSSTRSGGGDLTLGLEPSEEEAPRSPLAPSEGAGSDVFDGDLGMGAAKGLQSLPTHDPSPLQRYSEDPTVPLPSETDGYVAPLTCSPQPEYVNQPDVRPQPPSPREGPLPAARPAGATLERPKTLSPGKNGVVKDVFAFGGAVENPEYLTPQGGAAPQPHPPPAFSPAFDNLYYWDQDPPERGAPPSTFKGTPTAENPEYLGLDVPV
# [3] = SK-BR-3 cell growth inhibitors, pilot screen, 24 h, human (AID 572;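 active = viability at or below 10% of carrier control in both of two separate runs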;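 also: compound exposure lasted between 18 and 24 h rather than exactly 24 h; 100% = carrier-treated control wells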); settings: SK-BR-3 viability, CellTiter-Glo luminescence, at 10 µM, stronger effect = lower value
# [4] = HUVEC growth inhibition – cell-based, human, primary screen (AID 575;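 active = viability at or below 30% in both replicate assays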;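 also: 100% = median of untreated cell wells with 0.1% DMSO on each plate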); settings: HUVEC proliferation, CellTiter-Glo luminescence, 72 h; at 10 µM; stronger effect = lower value
# Method in brief: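 Test system – primary HUVEC, no more than 12 passages · Dosing – one dose, 10 µM final, 0.1% DMSO · Times – 72 h treatment at 37 °C · Measured by – ATP-based CellTiter-Glo luminescent read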
# [5] = growth inhibitors of H69AR lung tumor, primary screen, human, duplicate replicates (AID 580;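 active = viability at or under a set limit in both replicates, limit being median viability minus 3 SD, cut at about 48% in these data, passing the limit was not always enough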;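 also: 100% = mean luminescence of untreated wells and 0% = no signal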); settings: H69AR lung tumor cells viability, ATP luminescence, 72 h; at 10 µM; stronger effect = lower value
# [6] = reversal of MRP1-mediated doxorubicin resistance, pilot screen, H69AR cells, doxorubicin co-treatment (AID 601;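 active = viability loss from added drug above about 55%, and viability with drug at most 40%, in both replicates, limit read from the data, passing the limit was not always enough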); settings: CellTiter-Glo, 72 h, at 10 µM; for differential viability (reversal): stronger effect = higher value
# [7] = 384-well plate pilot, post-Golgi transport modulator project, inhibition of yeast transport mutant growth (AID 636; in the data active = inhibition above about 31%); settings: absorbance 615 nm, about 18 h, stronger effect = higher value
# [8] = growth suppression of yeast trafficking mutant, preliminary HTS, modulators of trafficking downstream of Golgi apparatus project, 1536-format plate, OD 615 nm (AID 637; in the data active = inhibition above about 30%); settings: yeast transport mutant growth, absorbance 615 nm, 18 h; stronger effect = higher value
# [9] = H69AR cells + 2 uM doxorubicin, measured here: viability with 2 uM doxorubicin, stronger effect = lower value
# [10] = H69AR cells, compound alone cytotoxicity
SMILES,viability [1] [%],Her2 level [2],viability [3],viability [4],viability [5],differential viability (reversal) ([6]; H69AR cells + 2 uM doxorubicin),"viability [6, 9] [%]","viability [6, 10] [%]",inhibition [7],inhibition [8]
CC(C)OC(=O)CSc1nc2cccnc2n1C1CCCCC1,124,93.5% (inactive),124% (inactive),112% (inactive),95.3% (inactive),5.92% (inactive),89.4,95.3,-5.33% (inactive),3.44% (inactive)
COc1ccc(/C(O)=C2/C(=O)C(=O)N(CCCN(C)C)C2c2ccc(Cl)cc2)cc1OC (stereo not given),101,97.5% (inactive),101% (inactive),103% (inactive),103% (inactive),-1.86% (inactive),105,103,0.4% (inactive),-3.39% (inactive)
Cc1ccc2cc3cc(C(=O)NCCN4CCOCC4)oc3nc2c1,99,79.5% (inactive),99% (inactive),86% (inactive),96.6% (inactive),9.98% (inactive),86.6,96.6,-5.13% (inactive),8.67% (inactive)
COCCNC(=O)CSc1nc(-c2ccc(OC)c(OC)c2)cc(C(F)(F)F)n1,98.5,94% (inactive),98.5% (inactive),101% (inactive),89% (inactive),-11.1% (inactive),100,89,1.84% (inactive),-2.3% (inactive)
COc1cccc(Oc2cn[nH]c2-c2ccc(O)cc2O)c1,104,122% (inactive),104% (inactive),65.9% (inactive),89.5% (inactive),-8.96% (inactive),98.4,89.5,0.26% (inactive),-5% (inactive)
COc1cc2c(cc1NC(=O)COC(=O)Cn1cnc3ccccc31)oc1ccccc12,92,89% (inactive),92% (inactive),64.4% (inactive),80.8% (inactive),-16.1% (inactive),96.9,80.8,-1.87% (inactive),-3.23% (inactive)
CCOC(=O)N1CCN(C(=O)CCc2ccc(S(=O)(=O)NCCc3ccccc3)cc2)CC1,89.5,102% (inactive),89.5% (inactive),87.2% (inactive),101% (inactive),17.6% (inactive),83.1,101,-0.13% (inactive),-4% (inactive)
O=C1CC(c2cccs2)CC2=C1C(c1ccccc1)n1ncnc1N2 (stereo not given),105,104% (inactive),105% (inactive),100% (inactive),93.8% (inactive),-5.41% (inactive),99.2,93.8,-4.53% (inactive),-2.3% (inactive)
Cc1ccc2[nH]c3c(c2c1)CCc1cn[nH]c1-3,132,68% (inactive),132% (inactive),66.4% (inactive),38.4% (active),-18.3% (inactive),56.7,38.4,-0.8% (inactive),-8.23% (inactive)
CCOC(=O)c1ccccc1NC(=O)c1cc2sccc2n1C,90,96% (inactive),90% (inactive),70.5% (inactive),81% (inactive),3.9% (inactive),77,81,1.23% (inactive),-2.38% (inactive)
CCOC(=O)c1c(C)oc2ccc(OCC(=O)N(CC)CC)cc12,85.5,85% (inactive),85.5% (inactive),101% (inactive),101% (inactive),3.73% (inactive),97.2,101,-5.26% (inactive),-0.32% (inactive)
COc1ccc(-n2nnc3c(=O)n(C/C=C/c4ccccc4)cnc32)cc1,116,100% (inactive),116% (inactive),105% (inactive),86.1% (inactive),8.94% (inactive),77.1,86.1,-6.62% (inactive),1.33% (inactive)
CCOc1ccc(-c2nnn(CCC(=O)O)n2)cc1OC,95.5,84% (inactive),95.5% (inactive),104% (inactive),102% (inactive),12.1% (inactive),89.8,102,-4.93% (inactive),-0.16% (inactive)
O=C1CCc2cc(S(=O)(=O)N3CCC(C(=O)Nc4nccs4)CC3)ccc2N1,98,105% (inactive),98% (inactive),110% (inactive),85.3% (inactive),4.98% (inactive),80.3,85.3,-1.67% (inactive),-1.17% (inactive)
C=CCn1c(SCc2ccc(C#N)cc2)nnc1-c1cccc(Cl)c1,95.5,86% (inactive),95.5% (inactive),102% (inactive),80.2% (inactive),-3.84% (inactive),84,80.2,-2.21% (inactive),-0.17% (inactive)
CC(C)N(C(=O)COC(=O)c1ccc(O)cc1)C(C)C,96.5,87.5% (inactive),96.5% (inactive),88.3% (inactive),97.6% (inactive),9.85% (inactive),87.8,97.6,0.39% (inactive),-0.16% (inactive)
